HTR2A ag = mouse Htr2a agonists via beta-arrestin recruitment, primary screen, cell-based, luminescence | hit rate 0.66% among 360,000 | CHO-K1 mHTR2A beta-arrestin complementation; percent of 30 µM serotonin response | 5-hydroxytryptamine receptor 2A (Mus musculus), P35363 | activation, % at 7.6 µM | AID 624169, 2012;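 active means activation above a run cutoff, the mean activation of all tested compounds plus 3 SD, cut at about 14% in these data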
Target sequence (P35363 whole entry, looked up): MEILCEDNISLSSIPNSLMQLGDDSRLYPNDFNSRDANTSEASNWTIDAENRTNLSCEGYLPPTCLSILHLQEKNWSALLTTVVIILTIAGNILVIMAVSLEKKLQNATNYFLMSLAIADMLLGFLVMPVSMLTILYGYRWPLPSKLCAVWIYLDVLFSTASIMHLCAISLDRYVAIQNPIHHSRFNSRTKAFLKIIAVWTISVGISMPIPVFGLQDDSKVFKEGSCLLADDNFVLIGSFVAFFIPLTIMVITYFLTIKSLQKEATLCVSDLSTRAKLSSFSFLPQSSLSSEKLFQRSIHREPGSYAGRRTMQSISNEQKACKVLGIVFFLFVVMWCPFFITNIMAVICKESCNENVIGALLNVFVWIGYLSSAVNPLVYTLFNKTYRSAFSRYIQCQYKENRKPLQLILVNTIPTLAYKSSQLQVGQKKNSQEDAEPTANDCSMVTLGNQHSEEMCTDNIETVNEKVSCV
MsrA act = bovine MsrA enzyme activators, primary screen, biochemical, absorbance, HTS. Methionine sulfoxide reductase A (Bos taurus). purified bovine MsrA, absorbance read-out. activation, % at 10.6 µM. hit rate 0.3% among 360,000. AID 602163, 2012; in the data active means activation above about 7.5%
MsrA inhibitor = bovine MsrA enzyme inhibitors, primary screen, biochemical, absorbance, HTS; Methionine sulfoxide reductase A (Bos taurus); purified bovine MsrA, absorbance read-out; inhibition, % at 15.5 µM; hit rate 0.75% among 360,000; in the data active means inhibition above about 4.5%
AHR activator = AHR activators, primary screen, cell-based, luminescence, luciferase reporter, human | activation, % at 5 µM | Aryl hydrocarbon receptor (Homo sapiens), P35869 | AID 2796, 2010 | hit rate 2.5% among 320,000 | AHR-responsive luciferase reporter cells; in the data active means activation above about 47%
AI-2 QS modul = Vibrio harveyi AI-2 quorum sensing modulators, primary screen, JMH597 strain, luminescence/OD600 ratio; Vibrio harveyi JMH597 AI-2 luminescence/OD600 ratio, 9 h; stronger effect = lower value; strain lacks LuxN and CqsS sensors; 0 = neutral-control median; activity change, % at 7.5 µM; hit rate 0.4% among 300,000; AID 2094, 2009; in the data active means activity change below about -75%, passing the limit was not always enough; inconclusive means no clear call, values can overlap the other calls;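 further: luminescence divided by OD600 gain over 9 h not by final OD600 alone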
Tb MetRS inh = T. brucei MetRS inhibitors, primary screen, biochemical, luminescence | methionyl-tRNA synthetase (Trypanosoma brucei brucei) | purified T. brucei MetRS, ATP depletion, Kinase-Glo luminescence | inhibition, % at 11.9 µM | hit rate 0.4% among 360,000 | AID 624268, 2012;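 active means inhibition above a per-plate cutoff of the control wells' mean inhibition plus 3 SD, cut at about 5.5% in these data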
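Test system – parasite MetRS enzyme · Reagent – substrates ATP, L-methionine and bulk Escherichia coli tRNA · Doses – 11.9 µM compound single dose, 0.9% DMSO · Times – 15 min enzyme-compound preincubation, 2 h reaction, 10 min detection, 25 °C · Signal – Kinase-Glo luminescence, ATP depletion format · Controls – DMSO-only wells as low control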
JMH597 growth = Vibrio harveyi growth inhibition, confirmation, counter-screen for AI-2 quorum sensing project, JMH597 strain, OD600 absorbance; AID 2726, 2010; hit rate 1% among 750; growth inhibition, % at 7.5 µM; shares compounds with AI-2 QS modul; 9 h; lacks LuxN and CqsS sensors;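 active means every replicate shows growth inhibition above 50%; inconclusive means at least half, but not all, replicates pass that cutoff; inactive means fewer than half of replicates pass it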
BB721 lum counter = luminescence inhibition in constitutive-on V. harveyi, confirmation, counter-screen for LuxS inhibitor project, strain BB721, luminescence readout; shares compounds with AI-2 QS modul; Vibrio harveyi BB721 luminescence, 9 h; inhibition, % at 7.5 µM; hit rate 95% among 750; AID 2727, 2010;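 active means inhibition above about 80% in every replicate, not just on average, limit read from the data; inconclusive means at least half of replicates past the limit, but not all; inactive means fewer than half of replicates past the limit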
BB721 growth = growth inhibition of V. harveyi BB721, confirmation, cytotoxicity control for AI-2 quorum sensing inhibitors, strain BB721, absorbance OD600; shares compounds with AI-2 QS modul; hit rate 3% among 750; Vibrio harveyi BB721 growth, 9 h; growth inhibition, % at 7.5 µM;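 active means every replicate shows growth inhibition above 50%; inconclusive means at least half but not all replicates above 50% inhibition; inactive means under half of replicates above 50% inhibition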
JMH597 AI-2 mod = Vibrio harveyi AI-2 signaling luminescence modulation – JMH597 strain, confirmation; hit rate 97% among 750; inhibition, % at 7.5 µM; shares compounds with AI-2 QS modul; Vibrio harveyi JMH597 AI-2 quorum sensing luminescence, 9 h; luxN and CqsS knockout, AI-2 only;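 active means every replicate shows more than 75% inhibition of signal versus neutral control wells; inconclusive means half to three quarters of replicates exceed 75% inhibition; inactive means fewer than half of replicates exceed 75% inhibition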
Hits are given with their value; - = inactive; ? = inconclusive; . = no result shown. Rows were chosen to be rich in hits. Some 4.4% of all compounds tested hit in one or more screens of this group.

SMILES | HTR2A ag | MsrA act | MsrA inhibitor | AHR activator | AI-2 QS modul | Tb MetRS inh | JMH597 growth | BB721 lum counter | BB721 growth | JMH597 AI-2 mod
Cc1ccc(CNC(=O)Nc2cccs2)cc1 | - | - | - | - | -82 | - | - | 95 | - | 95
Cc1ccc(C(=O)NCCc2ccc(S(=O)(=O)N3CCCC3)cc2)cc1 | - | - | - | - | -79 | - | - | 93 | - | 96
Cc1cccc(OCCCC(=O)Nc2ccc3c(c2)OCO3)c1 | - | - | - | - | - | - | . | . | . | .
O=C(NCc1cccs1)Nc1ccc(Cl)cc1 | - | - | - | - | ? | - | - | 94 | 60 | 91
CCN(CC)C(=O)C1=C(C)N(Cc2ccc(OC)cc2)C(=O)C(CC(=O)NCc2cccc3ccccc23)C1 (stereo not drawn) | - | - | - | . | . | - | . | . | . | .
CC(C)(C)C(=O)Nc1nc2cc3c(cc2s1)OCO3 | - | - | - | - | - | - | . | . | . | .
COc1ccc(C(=O)Cn2nnc(-c3cccs3)n2)cc1 | - | - | - | - | -81 | - | - | 93 | - | 96
CN(C(=O)CSc1nnc(C(F)(F)F)n1C)c1c(N)n(Cc2ccccc2)c(=O)[nH]c1=O | - | - | - | . | . | - | . | . | . | .
CCC(CC)C(=O)N(C)c1c(C)nc2c(OCc3cccc(Cl)c3)cccn12 | - | - | - | . | . | - | . | . | . | .
COc1cc2c(c3c1c(=O)c1ccccc1n3C)C=CC(C)(C)O2 | . | . | - | . | . | . | . | . | . | .
O=C(NCc1ccc(Cl)cc1)Nc1ccc(F)cc1 | - | - | - | . | ? | - | - | 96 | - | 96
O=C(NNS(=O)(=O)c1ccc(Cl)cc1)c1ccc(S(=O)(=O)N2CCCCC2)cc1 | - | - | - | - | -97 | - | - | 100 | - | 100
Cc1onc(-c2ccccc2)c1C(=O)N1CCN(c2ncccc2C(F)(F)F)CC1 | - | - | - | - | - | - | . | . | . | .
CC(C)(C)C(=O)Cn1nnc(-c2ccc(C(F)(F)F)cc2)n1 | - | - | - | - | -80 | - | - | 90 | - | 93
O=C(Nc1ccccc1)C1=C[C@@H](C2CC2)C[C@@H](OCc2ccc(CO)cc2)O1 | - | - | - | - | - | - | . | . | . | .
CCCOC(=O)c1ccc(NS(=O)(=O)c2cccs2)cc1 | - | - | - | - | -86 | - | - | 89 | - | 99
Cc1nn(Cc2ccc(Cl)cc2)c(C)c1NC(=O)c1c(-c2ccccc2)noc1C | - | - | - | - | -80 | - | - | 93 | - | 94
CCc1ccc2nc(NC(=O)CSCc3c(C)noc3C)sc2c1 | - | - | - | - | -90 | - | - | 94 | - | 96
O=C1N=C(N2CCCC2)S/C1=C\c1ccccc1 | - | - | - | - | - | - | . | . | . | .
O=C(CCl)N1c2ccccc2Oc2ccc3ccccc3c21 | - | - | - | . | . | - | . | . | . | .
COC(=O)C1=C(C)N(C)C(=NCc2ccccc2C(F)(F)F)NC1c1ccc(C(F)(F)F)cc1 (stereo not drawn) | . | . | - | . | . | . | . | . | . | .
CCCCCCC12Cc3cc(OC)c(OC)cc3C(O1)c1c(cc(C)oc1=O)O2 (stereo not drawn) | . | . | - | . | . | . | . | . | . | .
CCCC(NC(=O)c1ccc(Br)o1)c1nc2ccccc2[nH]1 (stereo not drawn) | - | - | - | - | . | - | . | . | . | .
O=C(NCC1CCCO1)c1nn2c(c1Cl)NC(c1ccc(F)cc1)CC2C(F)(F)F (stereo not drawn) | - | - | - | - | . | - | . | . | . | .
CC(=O)c1ccc(NCC2COc3ccccc3O2)c([N+](=O)[O-])c1 (stereo not drawn) | - | - | - | - | - | - | . | . | . | .
SMILES | HTR2A ag | MsrA act | MsrA inhibitor | AHR activator | AI-2 QS modul | Tb MetRS inh | JMH597 growth | BB721 lum counter | BB721 growth | JMH597 AI-2 mod
O=C(O)c1ccc(N/N=C/c2ccc3c(c2)OCO3)cc1 | - | - | - | - | -85 | - | - | 98 | - | 98
CC(C)Cc1ccc(S(=O)(=O)Nc2ccccn2)cc1 | - | - | - | - | -93 | - | - | 98 | - | 100
Cc1ccc(O)c(CNc2cnc3ccccc3c2)c1 | - | - | - | - | -97 | - | - | 99 | - | 99
O=c1[nH]c(=O)n(Cc2ccc(Oc3ccccc3)cc2)cc1Br | - | - | - | - | -86 | - | - | 93 | - | 95
CC(c1ccccc1)n1c(N2CCN(C)CC2)nc2c1c(=O)[nH]c(=O)n2C (stereo not drawn) | - | - | - | - | - | - | . | . | . | .
COc1cccc(CSc2nnc(-c3ccc(F)cc3)o2)c1 | - | - | - | - | -91 | - | - | 96 | - | 97
O=C(Cn1nnc(-c2ccccc2)n1)c1ccccc1 | - | - | - | - | -94 | - | - | 98 | - | 99
Cc1cc(C)c2c(N)c(-c3nnc(SCc4ccc(Cl)cc4)n3C)sc2n1 | - | - | - | - | - | - | . | . | . | .
O=C(NCc1cccs1)C(=O)c1c[nH]c2ccccc12 | - | - | - | - | -92 | - | - | 97 | - | 98
Cc1cccc(OCCC(=O)Nc2ccc(F)c(Cl)c2)c1 | - | - | - | - | -86 | - | - | 94 | - | 95
O=C(COC(=O)C1CC1)Nc1ccc(Oc2ccccc2)cc1 | - | - | - | - | -82 | - | - | 89 | - | 94
Cc1ccccc1-c1nnc(SCc2ccccc2F)o1 | - | - | - | - | -81 | - | - | 95 | - | 96
Cc1ccc(CC(=O)O/N=C(\N)c2ccccn2)cc1 | - | - | - | - | -84 | - | - | 87 | - | 91
O=C(CNC(=O)c1ccc([N+](=O)[O-])cc1)c1ccccc1 | - | - | . | - | . | - | . | . | . | .
Cn1ccc2c(N3CCCCC3)cc3c(c21)C1CCC3O1 (stereo not drawn) | - | - | - | . | . | - | . | . | . | .
CC(=O)Nc1nc(COc2ccccc2)cs1 | - | - | - | - | - | - | . | . | . | .
O=C(O)c1ccc(N/N=C/c2cc3c(cc2[N+](=O)[O-])OCO3)cc1 | - | - | - | - | ? | - | - | 93 | - | 94
CCOC(=O)CC(=O)CSc1nnc2sc3ccccc3n12 | - | - | - | - | . | - | . | . | . | .
CN(C)S(=O)(=O)c1ccc(Oc2ccccc2)cc1 | - | - | - | - | -93 | - | - | 84 | - | 99

Screens from PubChem BioAssay.
